The structures appear in SMILES notation. Several values for one entry are separate records, joined by “and”; a condition that tells them apart may be missing. Equal entries are not always repeated.

The values that follow come from ChEMBL document CHEMBL1149329, “Synthesis and biological activity of sulfonamide derivatives of epipodophyllotoxin” (J Med Chem, 2004).

The subject of experiment [1] is A-431. The experiment in a line: […] antiproliferative activity against A431 cell line. In kind it is functional. To be noted: Homo sapiens.
Experiment [2] relates to A549. The experiment in a line: Antitumor activity against A549 non small cell carcinoma at dose range of 25-100 mg/kg on day 14, 21, 28; activity expressed as maximum tolerated dose. In kind it is functional, Homo sapiens. A digest of the protocol: (§1)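 A549 human lung tumour cells were implanted orthotopically, 10⁶ cells through the chest wall into the left pleural space of anaesthetised BALB/C nude mice. Once tumours were established, drug was given iv on days 14, 21 and 28 after tumour cell injection. The endpoint was life span, expressed as T/C (%) = median survival time of treated/control × 100. MTD was the dose causing no toxic death and/or no weight loss >20%.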

For experiment [3], the system named is A549. The experiment in a line: […] antiproliferative activity against A549 cell line. In kind it is functional. To be noted: Homo sapiens.
The test system of experiment [4] is DU-145. The experiment in a line: […] antiproliferative activity against DU-145 cell line. In kind it is functional. The note with it: Homo sapiens.
For experiment [5], the target named is DNA topoisomerase II (Homo sapiens) (UniProt P11388+Q02880). Put plainly: Inhibition of human DNA Topoisomerase II mediated DNA cleavage through the stabilization of transient DAN/topoisomerase II cleavage complex. In kind it is protein assay. The procedure, abridged: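 Supercoiled pBS DNA (0.1 μg) preincubated 15 min at 30 °C with drug at 50 μM in 50 mM Tris-HCl pH 7.5, 1 mM ATP, 120 mM KCl, 10 mM MgCl2, 0.5 mM DTT, 0.1 mM EDTA, BSA. Two units human topo II added, 30 min at 30 °C. SDS/proteinase K digestion 30 min at 55 °C. 1% agarose gel with ethidium bromide; linear DNA percentage read, mean of three independent experiments.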

Experiment [6] concerns HT-29. The experiment in a line: […] antiproliferative activity against HT-29 cell line. Type of experiment: functional. To be noted: Homo sapiens.
Experiment [7] concerns L1210. The experiment in a line: Percent of L1210 cells in the G2+M phase of the cell cycle at a compound concentration of 0.2 uM. In kind it is functional, Mus musculus. A digest of the protocol:
(§2)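 L1210 cells (2.5 × 10⁵ cells/mL) were incubated for 21 h with compound at the stated concentration. Flow cytometry was run on 10⁴ cells per sample, and the percentage of cells in G2+M was recorded.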

In experiment [8] the test system is IGROV-1. Put plainly: […] antiproliferative activity against IGROV1 cell line. In kind it is functional. The note with it: Homo sapiens.
The test system of experiment [9] is K562. Put plainly: […] antiproliferative activity against K-562 cell line. To be noted: Homo sapiens. In kind it is functional.
Experiment [10] relates to L1210. The experiment in a line: Inhibitory concentration required to reduce 50 percent L1210 cell growth. In kind it is functional, cell-based. The note with it: Mus musculus. A digest of the protocol:
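L1210 cells were grown in RPMI 1640 with 10% fetal calf serum, 2 mM glutamine, antibiotics and 10 mM HEPES (pH 7.4). Cells were exposed to compound for 48 h. MTT was then added for 4 h at 37 °C, and formazan was dissolved in DMSO and read at 540 nm. IC50 is the concentration reducing OD by 50%, from linear regression on the linear part of the curve. Triplicate.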

Experiment [11] deals with L1210. The experiment in a line: […] antiproliferative activity against L1210 cell line. Type of experiment: functional. The note with it: Mus musculus.
Experiment [12] relates to MDA-MB-231. The experiment in a line: […] antiproliferative activity against MDA-MB-231 cell line. In kind it is functional. To be noted: Homo sapiens.
In experiment [13] the test system is P388. Put plainly: Evaluated for long-term survivors scored at day 60; 0/6. Type of experiment: functional, Mus musculus.
Experiment [14] deals with NCI-H69. The experiment in a line: […] antiproliferative activity against NCI-H69 cell line. Type of experiment: functional. To be noted: Homo sapiens.
The subject of experiment [15] is P388. The experiment in a line: […] antiproliferative activity against P388 cell line. Type of experiment: functional. To be noted: Mus musculus.
Experiment [16] relates to P388. The experiment in a line: Antitumor activity against P388 leukemia at dose range of 6.25-100 mg/kg on day 1, activity expressed as maximum tolerated dose. In kind it is functional, Mus musculus.
Experiment [17] concerns P388. Put plainly: Median survival time of treated animals/median survival time of control animals. Type of experiment: functional, Mus musculus.
Experiment [18] relates to SK-N-MC. The experiment in a line: […] antiproliferative activity against SK-N-MC cell line. In kind it is functional. To be noted: Homo sapiens.
Experiment [19] relates to L1210. The experiment in a line: Percent of L1210 cells in the G2+M phase of the cell cycle at a compound concentration of 0.5 uM. Type of experiment: functional, Mus musculus. A digest of the protocol: as §2
Experiment [20] relates to L1210. The experiment in a line: Percent of L1210 cells in the G2+M phase of the cell cycle at a compound concentration of 50 uM. In kind it is functional, Mus musculus. The procedure, abridged:
as §2

Experiment [21] concerns L1210. Put plainly: Percent of L1210 cells in the G2+M phase of the cell cycle at a compound concentration of 25 uM. In kind it is functional, Mus musculus. The procedure, abridged: as §2
In experiment [22] the test system is A549. Put plainly: Antitumor activity against A549 non small cell carcinoma at dose range of 6.25-25 mg/kg on day 14, 21, 28; activity expressed as maximum tolerated dose. In kind it is functional, Homo sapiens. A digest of the protocol: as §1
The test system of experiment [23] is L1210. Put plainly: Percent of L1210 cells in the G2+M phase of the cell cycle at a compound concentration of 0.25 uM. In kind it is functional, Mus musculus. The procedure, abridged: as §2
Experiment [24] relates to P388. The experiment in a line: Antitumor activity against P388 leukemia at dose range of 12.5-200 mg/kg on day 1, activity expressed as maximum tolerated dose. In kind it is functional, Mus musculus.
Experiment [25] concerns L1210. Put plainly: Percent of L1210 cells in the G2+M phase of the cell cycle at a compound concentration of 2.5 uM. Type of experiment: functional, Mus musculus. A digest of the protocol:
as §2

In experiment [26] the test system is L1210. Put plainly: Percent of L1210 cells in the G2+M phase of the cell cycle at a compound concentration of 1 uM. In kind it is functional, Mus musculus. A digest of the protocol: as §2

As to `CCCCS(=O)(=O)N[C@@H]1c2cc3c(cc2[C@@H](c2cc(OC)c(O)c(OC)c2)[C@H]2C(=O)OC[C@@H]21)OCO3`, the IC50 in [1] was 142 nM; in experiment [3], 62.6 nM; in experiment [4] it was 304 nM; in experiment [6], 237 nM; in [8], 61.4 nM; in experiment [9], 139 nM. Further, the IC50 in experiment [10] was determined as 33 nM; in experiment [11], 33.5 nM; in experiment [12], 69.2 nM; in [14], 316 nM; in [15] it was 16.1 nM; in [18] it was 85.7 nM. Besides, the values for the MTD in [2] and in experiment [16] were 50 and 100, respectively. Further, the Activity in experiment [5] stood at 10. The compound also yielded an Effect in experiment [7] of 75%. In experiment [13], the LTS is reported as 0. Also, in experiment [17], the T/C is 161% and 105%.

The compound `COc1cc([C@@H]2c3cc4c(cc3[C@@H](NS(=O)(=O)c3ccc(N=[N+]=[N-])cc3)[C@H]3COC(=O)[C@H]23)OCO4)cc(OC)c1O` came in with an Activity in experiment [5] of 9. The compound also yielded an IC50 in experiment [10] of 210 nM. In addition, the Effect in experiment [19] came to 69%.

`COc1cc([C@@H]2c3cc4c(cc3[C@@H](NS(=O)(=O)CCCN)[C@H]3COC(=O)[C@H]23)OCO4)cc(OC)c1O` gave an Activity in [5] of 45. Also, in experiment [20], the Effect turned out to be 75%. The compound also showed an IC50 in experiment [10] of 2500 nM.

In [5], `COc1cc([C@@H]2c3cc4c(cc3[C@@H](NS(=O)(=O)c3ccc(N)cc3)[C@H]3COC(=O)[C@H]23)OCO4)cc(OC)c1O` returned an Activity of 0. This compound registered an Effect in [7] of 75%. The compound also came in with an IC50 in experiment [10] of 340 nM.

In experiment [5], `CCCCCCCCCCCCCCCCS(=O)(=O)N[C@@H]1c2cc3c(cc2[C@@H](c2cc(OC)c(O)c(OC)c2)[C@H]2C(=O)OC[C@@H]21)OCO3` showed an Activity of 0. Also, the Effect in experiment [21] amounted to 73%. Further, the IC50 in [10] turned out to be 5500 nM.

Regarding `COc1cc([C@@H]2c3cc4c(cc3[C@@H](NS(=O)(=O)N(C)C)[C@H]3COC(=O)[C@H]23)OCO4)cc(OC)c1O`, the MTD in experiment [22] is 6.25; in experiment [24], 100. The compound further gave an Activity in experiment [5] of 44. Moreover, in [23], the Effect is recorded as 66%. The compound further gave an IC50 in experiment [10] of 37 nM. The LTS in experiment [13] is recorded as 0. For the same compound, in experiment [17], the T/C is 192% and 133%.

Take `COc1cc([C@@H]2c3cc4c(cc3[C@@H](NS(=O)(=O)CCCCl)[C@H]3COC(=O)[C@H]23)OCO4)cc(OC)c1O`: the Activity in [5] is 14. The compound also displayed an Effect in experiment [23] of 66%. In addition, in experiment [10], 45 nM corresponded to half-maximal inhibition (IC50).

Consider `COc1cc([C@@H]2c3cc4c(cc3[C@@H](N=[N+]=[N-])[C@H]3COC(=O)[C@H]23)OCO4)cc(OC)c1O`, for which, in experiment [5], the Activity was found to be 44. Besides, the Effect in experiment [25] is 61%. In addition, in [10], half-maximal inhibition (IC50) was put at 570 nM.

The compound `COc1cc([C@@H]2c3cc4c(cc3[C@@H](NS(=O)(=O)N3CCCCC3)[C@H]3COC(=O)[C@H]23)OCO4)cc(OC)c1O` displayed an Activity in experiment [5] of 34. In experiment [10], this compound displayed an IC50 of 120 nM. In experiment [13], this compound displayed an LTS of 0. The same compound registered an MTD in experiment [24] of 200. For the same compound, the T/C in experiment [17] is recorded as 121%. The compound further had an Effect in experiment [19] of 77%.

The compound `CCCCCCCCS(=O)(=O)N[C@@H]1c2cc3c(cc2[C@@H](c2cc(OC)c(O)c(OC)c2)[C@H]2C(=O)OC[C@@H]21)OCO3` registered an Activity in experiment [5] of 35. For the same compound, in experiment [26], the Effect is given as 76%. The IC50 in experiment [10] was found to be 250 nM.
